Assay results published in ChEMBL document CHEMBL5154669, “G-Quadruplex DNA as a Target in Pathogenic Bacteria: Efficacy of an Extended Naphthalene Diimide Ligand and Its Mode of Action” (J Med Chem, 2022).

Key:
Bacillus cereus [1] = test: Antimicrobial activity against Bacillus cereus ATCC 10987 assessed as inhibition of bacterial growth in presence of D11 incubated for 20 hrs; conditions: ATCC 10987, 20 h
[2] = test system: Staphylococcus epidermidis; test: Antibacterial activity against Staphylococcus epidermidis Tu3298 assessed as inhibition of bacterial growth incubated for 20 hrs by CLSI based broth microdilution method; assay type: functional
Method in brief: (§1)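 Broth microdilution in cation-adjusted Mueller-Hinton broth following CLSI guidelines. DMSO stocks were at 10 mM; compounds were twofold serially diluted over 128 to 2 μM. The inoculum was at 5 × 10⁵, prepared from colonies grown 20 h at 37 °C and adjusted to 0.5 McFarland. Plates ran 20 h at 37 °C with OD600 read-out. MIC was the lowest concentration inhibiting visible growth, in triplicate.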

Acinetobacter baumannii [3] = test: Antibacterial activity against Acinetobacter baumannii LMG 01041 assessed as inhibition of bacterial growth incubated for 20 hrs by CLSI based broth microdilution method; assay type: functional
Method in brief: as §1

Enterococcus faecium = test: Antibacterial activity against Enterococcus faecium LMG 16003 assessed as inhibition of bacterial growth incubated for 20 hrs by CLSI based broth microdilution method; assay type: functional
Method in brief: as §1

Escherichia coli [4] = test: Antibacterial activity against Escherichia coli LMG 8223 infected in Galleria mellonella assessed as survival at 5 to 10 mg/kg after 5 days; assay type: functional; conditions: dose 5-10 mg/kg, time 5 day
Method in brief: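 Larvae, 20 per group, were infected with 10 µL of saline-washed bacteria into the left proleg: E. coli at 10⁶ CFU/worm and S. aureus at 10⁵ CFU/worm. After 1 h at 37 °C, the compound (5 or 10 mg/kg) was injected into the last right proleg. Controls were meropenem 5 mg/kg (E. coli), rifampicin 10 mg/kg (S. aureus) and NaCl 0.9%. Mortality was followed over 5 d at 37 °C.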

Escherichia coli [5] = test: Antibacterial activity against Escherichia coli LMG 8223; assay type: functional, organism-based; conditions: DDE = dose-dependent effect
Method in brief: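 Cultures were inoculated at 2% and grown at 37 °C, with OD600 read every 5 min for 8 h. NDI-10 was added at exponential-phase onset (~3 h). Concentrations were 32, 16, 8 and 4 μM for E. coli, and 16, 8, 4 and […] μM for the Gram-positive strains.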

DNA [6] = test: Stabilization of Escherichia coli in G-quadruplex DNA GGT GGG GAG GGG TAA GGG G assessed as melting temperature at 10 uM incubated for 16 hrs by […]; assay type: nucleic-acid assay
Method in brief: (§2)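 Readout was CD melting, not FRET: 2.5 μM oligonucleotide in 10 mM lithium cacodylate pH 7.4 with KCl set per sequence (initial Tm 60-70 °C). Annealed 95 °C 5 min, cooled to room temperature over 4 h, then ligand 10 μM (4 equiv) equilibrated 16 h at 20 °C. Ellipticity at 260 nm tracked every 0.1 °C, 20-95 °C at 5 °C/min; Tm by van't Hoff two-state fit.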

DNA [7] = test: Stabilization of Staphylococcus aureus in G-quadruplex DNA GGGTTTGGGGCGGCGGTTGG assessed as melting temperature at 10 uM incubated for 16 hrs by […]; assay type: nucleic-acid assay
Method in brief: as §2

DNA [8] = test: Stabilization of Staphylococcus aureus in G-quadruplex DNA GGA AGG AGG GGT GAC AGG G assessed as melting temperature at 10 uM incubated for 16 hrs […]; assay type: nucleic-acid assay
Method in brief: as §2

Klebsiella pneumoniae = test: Bactericidal activity against Klebsiella pneumoniae LMG 20218 assessed as inhibition of bacterial growth; assay type: functional
Method in brief: (§3)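 A standard MIC plate (128–2 μM, cMHB, 20 h, 37 °C) was read at OD600. Each well then seeded at 10% a fresh compound-free cMHB plate, grown another 20 h at 37 °C and read at OD600. No growth at the same concentration in both plates counted as bactericidal. Growth above the MIC counted as bacteriostatic. Done in triplicate.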

Acinetobacter baumannii [9] = test: Antimicrobial activity against Acinetobacter baumannii LMG 01041 assessed as inhibition of bacterial growth in presence of D11 incubated for 20 hrs; conditions: LMG 01041, 20 h
Klebsiella aerogenes [10] = test: Antibacterial activity against Enterobacter aerogenes LMG 02094 assessed as inhibition of bacterial growth incubated for 20 hrs by CLSI based broth microdilution method; assay type: functional
Method in brief: as §1

DNA [11] = test: Stabilization of Escherichia coli in G-quadruplex DNA GGG GGA GGA GGA CGG GGG assessed as melting temperature at 10 uM incubated for 16 hrs by […]; assay type: nucleic-acid assay
Method in brief: as §2

Enterococcus faecalis [12] = test: Bacteriostatic activity against Enterococcus faecalis V583 assessed as inhibition of bacterial growth; assay type: functional
Method in brief: as §3

DNA [13] = test: Stabilization of Escherichia coli in G-quadruplex DNA GGG GCG GGG TGG GTT GG assessed as melting temperature at 10 uM incubated for 16 hrs by FRET method; assay type: nucleic-acid assay
[14] = Toxicity against Galleria mellonella assessed as survival at 5 to 128 mg/kg measured after 5 days; assay type: organism-based; conditions: in vivo, dose 5-128 mg/kg, time 5 day, read-out: Activity
Method in brief: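 For uninfected larvae, 20 per treatment, 10 µL was injected into the hemocoel through the last left proleg to give 8, 16, 32, 64 or 128 mg/kg. NaCl 0.9% served as the negative control. Larvae were held at 37 °C for 5 d, with mortality recorded daily.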

Pseudomonas aeruginosa = test: Antimicrobial activity against Pseudomonas aeruginosa LMG 6395 assessed as inhibition of bacterial growth in presence of D11 incubated for 20 hrs; conditions: LMG 6395, 20 h
Escherichia coli [15] = test: Antibacterial activity against Escherichia coli LMG 8223 assessed as inhibition of bacterial growth incubated for 20 hrs by CLSI based broth microdilution method; assay type: functional
Method in brief: as §1

Bacillus cereus [16] = test: Antibacterial activity against Bacillus cereus ATCC 14579 assessed as inhibition of bacterial growth incubated for 20 hrs by CLSI based broth microdilution method; assay type: functional
Method in brief: as §1

Staphylococcus aureus [17] = test: Antibacterial activity against Staphylococcus aureus LMG 8224 infected in Galleria mellonella assessed as survival at 5 to 10 mg/kg after 3 days; conditions: dose 5-10 mg/kg, time 3 day
Salmonella enterica = test: Antibacterial activity against Salmonella enterica LMG 07233 assessed as inhibition of bacterial growth incubated for 20 hrs by CLSI based broth microdilution method; assay type: functional
Method in brief: as §1

Klebsiella aerogenes [18] = test: Antimicrobial activity against Enterobacter aerogenes LMG 02094 assessed as inhibition of bacterial growth in presence of D11 incubated for 20 hrs; conditions: LMG 02094, 20 h
Staphylococcus aureus [19] = test: Antimicrobial activity against Staphylococcus aureus LMG 8224 assessed as inhibition of bacterial growth in presence of D11 incubated for 20 hrs; conditions: LMG 8224, 20 h
Enterococcus faecalis [20] = test: Antimicrobial activity against Enterococcus faecalis V583 assessed as inhibition of bacterial growth in presence of D11 incubated for 20 hrs; conditions: V583, 20 h
Enterococcus faecalis [21] = test: Antibacterial activity against Enterococcus faecalis LMG 08222 assessed as inhibition of bacterial growth incubated for 20 hrs by CLSI based broth microdilution method; assay type: functional
Method in brief: as §1

Work on `CN(C)CCCn1c(=O)c2ccc3c(=O)n(CCCN(C)C)c(=O)c4c5[nH]c6ccccc6[nH]c5c(c1=O)c2c34.O=C(O)C(F)(F)F.O=C(O)C(F)(F)F` yielded an MIC (Bacillus cereus [1]) of 8 µM, an MIC [2] of 16 µM and an MIC (Acinetobacter baumannii [3]) of 64 µM. The MIC (Enterococcus faecium) was 4 µM, the Activity (Escherichia coli [4]) was 90% and the Activity (Escherichia coli [5]) was “Dde”. It also gave a Tm (DNA [6]) of 91 °C, a Tm (DNA [7]) of over 95 °C and a Tm (DNA [8]) of over 95 °C. For the same compound, the MIC (Klebsiella pneumoniae) was over 128 µM, the MIC (Acinetobacter baumannii [9]) was 8 µM and the MIC (Klebsiella aerogenes [10]) was 32 µM. It also gave a Tm (DNA [11]) of over 95 °C, an MIC (Enterococcus faecalis [12]) of 64 µM and a Tm (DNA [13]) of 82.5 °C. It also gave a survival at 120 h [14] of 65%, an MIC (Pseudomonas aeruginosa) of 4 µM and an MIC (Escherichia coli [15]) of 16 µM. The MIC (Bacillus cereus [16]) was 8 µM, the Activity (Staphylococcus aureus [17]) was 70% and the MIC (Salmonella enterica) was 64 µM. The MIC (Klebsiella aerogenes [18]) was 8 µM, the MIC (Staphylococcus aureus [19]) was 16 µM and the MIC (Enterococcus faecalis [20]) was 4 µM. It also gave an MIC (Enterococcus faecalis [21]) of 8 µM.
